Laboratory results from ChEMBL document CHEMBL4725355, “Design, Synthesis, and Preclinical Evaluation of 3-Methyl-6-(5-thiophenyl)-1,3-dihydro-imidazo[4,5-b]pyridin-2-ones as Selective GluN2B Negative Allosteric Modulators for the Treatment of Mood Disorders” (J Med Chem, 2020).

Assays:
[1] = (§1) Ratio of Cmax in Sprague-Dawley rat at 1000 mg/kg, po administered via gavage after 24 hrs using HPMC formulation by LC-MS/MS analysis to EC70 for ex vivo receptor occupancy at GluN2B in po dosed Sprague-Dawley rat assessed as 3-[3H] 1-(azetidin-1-yl)-2-[6-(4-fluoro-3-methyl-phenyl)pyrrolo[3,2-b]pyridin-1-yl]-ethanone labelling; assay type: ADME, organism-based
[2] = as §1, with “100” for “1000”, “nanosuspension” for “HPMC”; assay type: ADME, organism-based
[3] = Clearance in dog at 0.1 mg/kg, iv by LC-MS/MS analysis; assay type: ADME, organism-based, Canis lupus familiaris; settings: in vivo
[4] = Drug level in Sprague-Dawley rat brain cerebellum at 0.03 mg/kg, iv after 60 min by LC-MS/MS analysis; assay type: ADME, organism-based; settings: read-out: Drug uptake
Procedure, shortened: (§2)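 Single i.v. dose of 0.03 mg/kg in 50% (w/v) PEG/water, pH 7.4; rats n=3 per group, killed at 5, 10, 30, 60 and 120 min. Cerebellum, cortex, striatum and hippocampus dissected, weighed and homogenized; drug quantified by LC-MS/MS and normalized to tissue weight. P<0.05 taken as significant versus cerebellum.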

[5] = as §1, with “250” for “1000”, “nanosuspension” for “HPMC”; assay type: ADME, organism-based
[6] = Displacement of 3-[3H] 1-(azetidin-1-yl)-2-[6-(4-fluoro-3-methyl-phenyl)pyrrolo[3,2-b]pyridin-1-yl]ethanone from GluN1a/GluN2B receptor in rat cortex membranes measured after 2 hrs by liquid scintillation counting method; assay type: cell membranes
Procedure, shortened: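 Rat adult cortex was homogenized in 50 mM Tris pH 7.4, and membranes were washed by centrifugation. Membranes were incubated with the [3H] pyrrolopyridine tracer and test compound for 2 h at room temperature with shaking. Non-specific binding was defined with 10 µM CP-101,606. Bound tracer was separated by filtration on PEI-soaked GF/B filters and counted by liquid scintillation. Ki was obtained from a competition fit using tracer Kd; three independent runs in duplicate.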

[7] = Intrinsic clearance in cynomolgus monkey liver microsomes at 1 uM after 5 to 60 mins in presence of NADPH by LC-MS/MS analysis; assay type: ADME, Macaca fascicularis, Microsome; settings: time 5-60 min, read-out: CLH
[8] = Intrinsic clearance in human liver microsomes at 1 uM after 5 to 60 mins in presence of NADPH by LC-MS/MS analysis; assay type: ADME, Microsome; settings: time 5-60 min, read-out: CLH
[9] = Half life in Sprague-Dawley rat at 0.5 mg/kg, iv or 2.5 mg/kg, po using 1:1 PEG-400/water formulation by LC-MS/MS analysis; assay type: ADME, organism-based; settings: in vivo
Procedure, shortened: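 Rats dosed 0.5 mg/kg i.v. and 2.5 mg/kg p.o., n=3 ± SD. Default vehicle is 20% HP-β-CD; one PK set used 1:1 PEG400/water and another 30% SBE-β-CD.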

[10] = Protein binding in human plasma assessed as unbound fraction at 0.5 uM after 6 hrs by equilibrium dialysis method; assay type: ADME, cell-free
[11] = AUC (infinity) in mouse at 2.5 mg/kg, po by LC-MS/MS analysis; assay type: ADME, organism-based; design: route oral, time infinity, dose 2.5 mg/kg; settings: in vivo
Cytochrome P450 3A4 = Cytochrome P450 3A4 (Homo sapiens, UniProt P08684); experiment: Inhibition of CYP3A4 in human liver microsomes using testosterone as substrate measured after 15 mins by LC-MS/MS analysis; assay type: ADME
Procedure, shortened: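 Human liver microsomes incubated with isoform-specific probe substrates and the test compound at concentrations up to 20 µM. IC50 derived from inhibition of metabolite formation; mean of two independent experiments, with known specific inhibitors as positive controls.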

[12] = Negative allosteric modulation of human GluN1a/GluN2A receptor expressed in CHO cells assessed as inhibition of glutamate and glycine-induced calcium flux preincubated for 5 mins followed by glutamate and glycine addition and measured after 5 mins by calcium 5 dye based FLIPR assay; assay type: cell-based
Procedure, shortened: (§3)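 Tet-On CHO T-Rex cells expressing hGluN1a with GluN2A, 2B, 2C or 2D, plated at 20,000 cells/well and induced 24 h before the assay in the presence of ketamine. Cells loaded 1 h at room temperature with Calcium 5 dye, pH 7.4 HEPES buffer. Compound added 5 min, then glutamate (~EC80) plus 10 µM glycine for 5 min; FLIPR fluorescence normalized to control wells. Three independent runs in duplicate (two for some).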

[13] = Tmax in Sprague-Dawley rat at 1000 mg/kg, po administered via gavage after 24 hrs using HPMC formulation by LC-MS/MS analysis; assay type: ADME, organism-based; settings: in vivo
Procedure, shortened: (§4)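 Single oral gavage of a 5% HPMC suspension at 125, 250, 500 or 1000 mg/kg to male Sprague Dawley rats, 3 per group. Plasma was sampled at 6 time points from 0.5 to 24 h.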

[14] = Half life in dog at 0.5 mg/kg, po by LC-MS/MS analysis; assay type: ADME, organism-based, Canis lupus familiaris; settings: in vivo
[15] = Cmax in Sprague-Dawley rat at 0.5 mg/kg, iv or 2.5 mg/kg, po using 1:1 PEG-400/water formulation by LC-MS/MS analysis; assay type: ADME, organism-based; design: dose 2.5 mg/kg; settings: in vivo
Procedure, shortened: (§5)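 Rat IV/PO PK at 0.5 mg/kg IV and 2.5 mg/kg PO, dosed in 1:1 PEG400/water, n=3.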

[16] = Tmax in Sprague-Dawley rat at 125 mg/kg, po administered via gavage after 24 hrs using HPMC formulation by LC-MS/MS analysis; assay type: ADME, organism-based; settings: in vivo; procedure, shortened: as §4
[17] = Ex vivo receptor occupancy at GluN2B in Sprague-Dawley rat assessed as 3-[3H] 1-(azetidin-1-yl)-2-[6-(4-fluoro-3-methyl-phenyl)pyrrolo[3,2-b]pyridin-1-yl]-ethanone labelling at 3 mg/kg, po measured after 6 hrs by autoradiography; assay type: functional
Procedure, shortened: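 Rats dosed orally at 3 mg/kg in 20% HP-β-CD; brains taken at 0.5, 2 and 6 h. Ex vivo autoradiography of brain slices with the ³H pyrrolo[3,2-b]pyridine GluN2B tracer. Labelling expressed relative to matching brain areas of vehicle-treated animals; n=2, ± SEM.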

[18] = Drug level in Sprague-Dawley rat brain hippocampus at 0.03 mg/kg, iv after 60 min by LC-MS/MS analysis; assay type: ADME, organism-based; settings: read-out: Drug uptake; procedure, shortened: as §2
[19] = Negative allosteric modulation of human GluN1a/GluN2C receptor expressed in CHO cells assessed as inhibition of glutamate and glycine-induced calcium flux preincubated for 5 mins followed by glutamate and glycine addition and measured after 5 mins by calcium 5 dye based FLIPR assay; assay type: cell-based; procedure, shortened: as §3
[20] = Protein binding in rat plasma assessed as unbound fraction at 0.5 uM after 6 hrs by equilibrium dialysis method; assay type: ADME, cell-free
[21] = Solubility of compound in 20% hydroxypropyl-beta-cyclodextrin; assay type: physicochemical
Procedure, shortened: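 Solubility of the compound assessed in dosing excipients, including 30% SBE-β-CD, 50% PEG-400 and 20% HP-β-CD. The aim was a solution usable for rat dosing; the 20% HP-β-CD formulation was checked for a 0.1 mg/mL solution to support a 0.5 mg/kg dose.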

[22] = Clearance in Sprague-Dawley rat at 0.5 mg/kg, iv using 1:1 PEG-400/water formulation by LC-MS/MS analysis; assay type: ADME, organism-based; settings: in vivo; procedure, shortened: as §5
[23] = Solubility of compound in phosphate buffer at pH 7 measured after 3 days; assay type: physicochemical; settings: time 3 day
Procedure, shortened: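 Solubility in aqueous buffer at pH 2 and pH 7, and in simulated gastric and intestinal fluids.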

Cytochrome P450 3A4, sequence (P08684 whole entry, canonical isoform): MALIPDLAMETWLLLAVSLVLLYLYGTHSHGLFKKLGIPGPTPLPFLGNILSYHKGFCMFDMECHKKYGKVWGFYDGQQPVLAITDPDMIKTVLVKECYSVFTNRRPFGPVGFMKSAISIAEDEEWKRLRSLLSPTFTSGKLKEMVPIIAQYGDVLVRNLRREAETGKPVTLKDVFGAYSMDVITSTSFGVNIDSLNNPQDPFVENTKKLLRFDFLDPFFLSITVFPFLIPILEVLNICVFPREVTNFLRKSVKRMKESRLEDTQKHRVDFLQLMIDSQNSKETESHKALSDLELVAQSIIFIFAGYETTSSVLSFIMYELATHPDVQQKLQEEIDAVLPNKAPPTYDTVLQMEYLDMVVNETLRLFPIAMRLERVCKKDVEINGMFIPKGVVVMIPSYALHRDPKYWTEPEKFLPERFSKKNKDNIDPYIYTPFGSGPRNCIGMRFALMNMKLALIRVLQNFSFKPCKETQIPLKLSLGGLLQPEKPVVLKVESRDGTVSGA

Ratio [1]: 10
Ratio [2]: 13
clearance [3]: 17 mL/min/kg
concentration at 1 h [4]: 11.9 ng/mL
Ratio [5]: 17
Ki [6]: 0.016 µM
microsomal CLint at 1 µM [7]: 16.6 µL/min/mg
microsomal CLint at 1 µM [8]: 5.4 µL/min/mg
half-life [9]: 0.8 h
fraction unbound at 6 h, 0.5 µM [10]: 0.046
AUC(0-inf) [11]: 539 ng·h/mL
IC50 (Cytochrome P450 3A4): > 50 µM
IC50 [12]: > 10 µM
Tmax [13]: 2.3 h
half-life [14]: 0.7 h
Cmax [15]: 479 ng/mL
Tmax [16]: 2.7 h
concentration at 1 h [18]: 20.9 ng/mL
IC50 [19]: > 10 µM
fraction unbound at 6 h, 0.5 µM [20]: 0.053
solubility [21]: < 1000 µg/mL
clearance [22]: 30 mL/min/kg
solubility at 72 h [23]: < 4 µM
Structure (SMILES): Cn1c(=O)n(CC(=O)N2CCC2)c2cc(-c3ccc(C(F)(F)F)s3)cnc21
Occ [17]: 31%
